The values that follow come from ChEMBL document CHEMBL3792359, “Discovery of Orally Available Prodrugs of the Glutamate Carboxypeptidase II (GCPII) Inhibitor 2-Phosphonomethylpentanedioic Acid (2-PMPA)” (J Med Chem, 2016).

A short description of data set [1]: Metabolic stability in human liver microsomes assessed as compound remaining at 10 uM after 1 hr by LC/MS/MS analysis. The class given is ADME. As to conditions: read-out: Stability. A digest of the protocol:
(§1)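 Prodrug at 10 µM spiked into mouse or human plasma or liver microsomes, incubated at 37 °C on an orbital shaker. Triplicate aliquots taken at 0, 30 and 60 min, quenched with 3 volumes of ice-cold acetonitrile containing losartan internal standard, vortexed, spun 12000 g for 10 min. Parent disappearance followed by LC/MS/MS and reported as % remaining at 1 h.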
In general terms: Liver microsomes are vesicles of endoplasmic reticulum, rich in cytochrome P450 enzymes.

Data set [2] in a line: Metabolic stability in mouse plasma assessed as compound remaining at 10 uM after 1 hr by LC/MS/MS analysis. Format: ADME, cell-free. As to conditions: read-out: Stability. A digest of the protocol: as §1
The nature of data set [3]: Metabolic stability in human plasma assessed as compound remaining at 10 uM after 1 hr by LC/MS/MS analysis. The class given is ADME, cell-free. Particulars: read-out: Stability. A digest of the protocol: as §1
The nature of data set [4]: Metabolic stability in mouse liver microsomes assessed as compound remaining at 10 uM after 1 hr by LC/MS/MS analysis. Format: ADME. Particulars: read-out: Stability. A digest of the protocol: as §1
A short description of data set [5]: Chemical stability of compound. The class given is physicochemical.
For data set [6], the system named is Plasma. Put plainly: Prodrug activation in mouse plasma assessed as 2-phosphonomethylpentanedioic acid formation at 30 mg/kg administered via oral gavage after 30 mins by LC/MS/MS analysis. Format: organism-based. As to conditions: in vivo, 0.5 h. A digest of the protocol: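 Mice given prodrug orally at 30 mg/kg (equivalent of 1), 10 mL/kg volume; blood taken at 30 min, N=3. Plasma extracted with methanol containing 2-PMSA internal standard. Released 1 measured selectively after mild MTBSTFA derivatization (~60 °C, 40 min) by LC/MS/MS. Total prodrug plus metabolites measured separately after n-butanol/3N HCl derivatization (60°C, 30 min), which converts all species to butyl esters of 1.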

Data set [7] relates to Canis familiaris. Put plainly: Cmax in beagle dog assessed as 2-phosphonomethylpentanedioic acid at 10 mg/kg administered via oral gavage measured after 30 mins to 8 hrs by LC/MS/MS analysis. The class given is ADME, organism-based, Canis lupus familiaris. Set-up: dose 10 mg/kg, route oral. As to conditions: in vivo. A digest of the protocol: (§2)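 Single beagle dog given oral dose of 10 mg/kg (expressed as equivalent of 1). Jugular venipuncture blood at 0, 30 min, 1, 2, 4, 6, 8 h into potassium oxalate/NaF tubes, kept on wet ice, spun 3000 x g, 4°C, 5 min; plasma frozen at -60 to -80°C. LC/MS/MS. Cmax and Tmax taken as observed values; AUC to last sample by log-linear trapezoidal rule.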

For data set [8], the system named is Canis familiaris. Put plainly: Tmax in beagle dog assessed as 2-phosphonomethylpentanedioic acid at 10 mg/kg administered via oral gavage measured after 30 mins to 8 hrs by LC/MS/MS analysis. Format: ADME, organism-based, Canis lupus familiaris. Particulars: in vivo. A digest of the protocol:
as §2

The test system of data set [9] is Canis familiaris. Put plainly: AUC (0 to t) in beagle dog assessed as 2-phosphonomethylpentanedioic acid at 10 mg/kg administered via oral gavage measured after 30 mins to 8 hrs by LC/MS/MS analysis. As to conditions: in vivo. Set-up: dose 10 mg/kg, time upper 8 hr, time lower 0.5 hr, route oral. The class given is ADME, organism-based, Canis lupus familiaris. A digest of the protocol: as §2

Data set [10] concerns Mus musculus. Put plainly: Cmax in mouse assessed as 2-phosphonomethylpentanedioic acid at 30 mg/kg administered via oral gavage measured after 15 mins to 4 hrs by LC/MS/MS analysis. The class given is ADME, organism-based. Set-up: dose 30 mg/kg, route oral. Particulars: in vivo. A digest of the protocol: (§3)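 Mice dosed orally at 30 mg/kg (equivalent of 1), 10 mL/kg dosing volume. Cardiac-puncture blood at 0, 15, 30 min, 1, 2, 4 h, n=3 per time point; plasma stored at -80°C. Methanol precipitation with 2-PMSA internal standard, then mild MTBSTFA derivatization (~60 °C, 40 min) so only free 1 is measured by LC/MS/MS. Cmax/Tmax observed; AUC to last sample by log-linear trapezoidal rule.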

Data set [11] concerns Mus musculus. Put plainly: Tmax in mouse assessed as 2-phosphonomethylpentanedioic acid at 30 mg/kg administered via oral gavage measured after 15 mins to 4 hrs by LC/MS/MS analysis. As to conditions: in vivo. The class given is ADME, organism-based. A digest of the protocol: as §3
Data set [12] has as its system Mus musculus. Put plainly: AUC (0 to t) in mouse assessed as 2-phosphonomethylpentanedioic acid at 30 mg/kg administered via oral gavage measured after 15 mins to 4 hrs by LC/MS/MS analysis. The class given is ADME, organism-based. Also noted: time upper 4 hr, dose 30 mg/kg, time lower 0.25 hr, route oral. As to conditions: in vivo. A digest of the protocol:
as §3

A short description of data set [13]: Tmax in mouse at 30 mg/kg administered via oral gavage measured after 15 mins to 4 hrs by LC/MS/MS analysis. The class given is ADME, organism-based. Particulars: in vivo. A digest of the protocol:
(§4)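 Mice were dosed by oral gavage at 30 mg/kg (parent-drug equivalent) in 10 mL/kg. Blood was taken by cardiac puncture at 0, 15 and 30 min and 1, 2 and 4 h, n=3 per time point. Plasma was stored at -80 °C and the released parent drug measured by LC/MS/MS. Cmax and Tmax are observed values; AUC is the log-linear trapezoidal AUClast.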

A short description of data set [14]: AUC (0 to t hrs) in mouse at 30 mg/kg administered via oral gavage measured after 15 mins to 4 hrs by LC/MS/MS analysis. The class given is ADME, organism-based. Set-up: time lower 0.25 hr, dose 30 mg/kg, time upper 4 hr, route oral. As to conditions: in vivo. A digest of the protocol:
as §4

Data set [15] can be described thus: Cmax in mouse at 10 mg/kg administered via oral gavage measured after 15 mins to 4 hrs by LC/MS/MS analysis. The class given is ADME, organism-based. Set-up: dose 10 mg/kg, route oral. As to conditions: in vivo.
Data set [16] can be described thus: AUC (0 to t hrs) in mouse at 10 mg/kg administered via oral gavage measured after 15 mins to 4 hrs by LC/MS/MS analysis. Set-up: dose 10 mg/kg, time 0.25-4 hr, route oral. As to conditions: in vivo. The class given is ADME, organism-based.
Data set [17] concerns Plasma. Put plainly: Plasma concentration in rhesus monkey at 10 mg/kg, po measured at 0.25 to 2 hrs post dose. Particulars: in vivo. Format: ADME, organism-based, Macaca mulatta.
Data set [18] is described as follows: Cmax in mouse at 30 mg/kg administered via oral gavage measured after 15 mins to 4 hrs by LC/MS/MS analysis. As to conditions: in vivo. Format: ADME, organism-based. Also noted: dose 30 mg/kg, route oral. A digest of the protocol:
as §4

In the case of `COC(=O)CCC(CP(=O)(OCOC(=O)C(C)(C)C)OCOC(=O)C(C)(C)C)C(=O)OC` (configuration not stated), the remaining at 1 h, 10 µM in data set [1] amounted to 0%; in data set [2] it was 0%; in data set [3] it was 29%; in [4], 0%.
Regarding `CC(C)OC(=O)OCOP(=O)(CC(CCC(=O)O)C(=O)O)OCOC(=O)OC(C)C` (configuration not stated), the Stability result in [5] was “Unstable”.
Turning to `COC(=O)CCC(CP(=O)(OCOC(=O)OC(C)C)OCOC(=O)OC(C)C)C(=O)OC` (configuration not stated), the remaining at 1 h, 10 µM in [1] worked out at 0%; in data set [2] it was 0.1%; in data set [3], 0%; in data set [4], 0.1%.
Consider `CCOC(=O)C(CCC(=O)O)CP(=O)(OCOC(=O)C(C)(C)C)OCOC(=O)C(C)(C)C` (configuration not stated), for which the remaining at 1 h, 10 µM in [1] stood at 26%; in [2], 3%; in [3], 61%; in data set [4], 0%. The Drug metabolism in the data set with Plasma [6] was found to be 0.54 µM.
Turning to `COC(=O)CCC(CP(=O)(O)O)C(=O)OC` (configuration not stated), the remaining at 1 h, 10 µM in [1] amounted to 103%; in data set [2], 86%; in data set [3], 96%; in data set [4], 101%.
As for `CC(C)(C)C(=O)OCOC(=O)C(CCC(=O)O)CP(=O)(OCOC(=O)C(C)(C)C)OCOC(=O)C(C)(C)C` (configuration not stated), the remaining at 1 h, 10 µM in data set [1] amounted to 0%; in [2], 0%; in data set [3], 79%; in data set [4], 0%. Moreover, the Drug metabolism in the data set on Plasma [6] worked out at 15.8 µM.
Turning to `CC(C)OC(=O)OCOC(=O)C(CCC(=O)O)CP(=O)(OCOC(=O)OC(C)C)OCOC(=O)OC(C)C` (configuration not stated), the remaining at 1 h, 10 µM in data set [1] stood at 0%; in data set [2] it was 0%; in data set [3], 48%; in data set [4] it was 0%. The maximum concentration (Cmax) – broadly, the maximum level reached in the sampled fluid or tissue – was found to be 51.1 µM in the data set with Canis familiaris [7] and 15.1 µM in the data set with Mus musculus [10]. Also, the Tmax (usually the time at which the peak concentration occurs) in the data set on Canis familiaris [8] amounted to 1 h; in the data set on Mus musculus [11], 0.5 h. Moreover, the AUCt with Canis familiaris [9] is 126000 nM·h; with Mus musculus [12] it was 35900 nM·h. Moreover, in the data set on Plasma [6], the Drug metabolism was found to be 15.66 µM.
Regarding `CCOC(=O)C(CCC(=O)O)CP(=O)(OCOC(=O)OC(C)C)OCOC(=O)OC(C)C` (configuration not stated), the remaining at 1 h, 10 µM is 32% in data set [1], 0% in data set [2], 80% in data set [3] and 0% in data set [4]. Also, the Drug metabolism in the data set with Plasma [6] came to 0.49 µM.
With `CCOC(=O)CCC(CP(=O)(OCOC(=O)C(C)(C)C)OCOC(=O)C(C)(C)C)C(=O)OCC` (configuration not stated), the remaining at 1 h, 10 µM in [1] worked out at 0%; in [2], 0%; in [3], 18%; in data set [4], 0%.
For the compound `COC(=O)C(CCC(=O)O)CP(=O)(OCOC(=O)C(C)(C)C)OCOC(=O)C(C)(C)C` (configuration not stated), the remaining at 1 h, 10 µM was found to be 54% in [1], 0% in data set [2], 82% in [3] and 0% in data set [4]. Moreover, the Drug metabolism with Plasma [6] is 0.74 µM.
As to `CCOC(=O)CCC(CP(=O)(O)O)C(=O)OCC` (configuration not stated), the remaining at 1 h, 10 µM came to 88% in [1], 59% in [2], 73% in data set [3] and 83% in data set [4].
`O=C(O)CCC(CP(=O)(O)O)C(=O)O` (configuration not stated): the remaining at 1 h, 10 µM in data set [1] worked out at 91%; in data set [2], 85%; in data set [3] it was 83%; in data set [4], 100%. For the same compound, in data set [13], the Tmax turned out to be 1 h. Moreover, the AUC(0-t) – broadly, exposure summed from dosing to a finite time, without extrapolation to infinity – stood at 1940 nM·h in data set [14] and 600 nM·h in [16]. Further, the maximum concentration (Cmax) is 0.28 µM in data set [15] and 0.86 µM in data set [18]. The concentration in the data set with Plasma [17] stood at 0.18 µM.
